Yeast superoxide: yeast age-related superoxide inhibition as caloric restriction mimetic; AID 2690; superoxide response (% of plate mean), % at 10 µM; S. cerevisiae aged cells, superoxide DHE fluorescence; active compounds read low; 0.18% of 330,000 active;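 active = superoxide response under a set limit, about three screen SD below normal, cut at about 65% in these data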;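 also: yeast aged for seven days with compound at 30 °C before DHE staining; 100% = average MFI of all compound-treated wells on the plate with controls excluded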
TbMetRS inhib: blocks T. brucei methionyl-tRNA synthetase activity | purified T. brucei MetRS, ATP depletion, Kinase-Glo luminescence | inhibition, % at 11.9 µM | 0.4% of 360,000 active | AID 624268;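 active = inhibition above a per-plate cutoff of the control wells' mean inhibition plus 3 SD, cut at about 5.5% in these data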;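 also: 0% = DMSO wells median and 100% = median of wells with control inhibitor compound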
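Dosing: 11.9 µM single point; system: parasite MetRS enzyme; technique: luminescence of leftover ATP; times: 15 min enzyme-compound preincubation, 2 h reaction, 10 min detection, 25 °C; replicates: each compound tested once; read-out basis: percent inhibition relative to median high and low control wells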
Efflux pump inh: inhibitors of Candida antifungal efflux pumps expressed in yeast | S. cerevisiae Candida pump triplex, Nile Red efflux | inhibition, % at 10 µM | 0.44% of 330,000 active | AID 485275;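 active = plate passing quality check with inhibition over a set limit, or well fluorescence over plate mean plus 4 SD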;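 also: Nile Red retained in pooled yeast measured as flow cytometry median fluorescence; 0% = buffer negative control and 100% = Enniatin B positive control; higher means more Nile Red kept so more efflux inhibition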
IDE cell inh: cellular human IDE inhibition. P14735. HEK cells, FAbetaB cleavage, fluorescence polarization. inhibition, % at 5.59 µM. 0.41% of 320,000 active. AID 434962;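 active = percent inhibition above the average of all tested compounds plus 3 SD, set per screening campaign, cut at about 16% in these data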;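 also: IDE supplied by intact live HEK cells; FP after avidin binding of uncleaved biotin substrate so inhibition keeps polarization high; 0% = DMSO wells and 100% = 60 µM reference IDE inhibitor Ii1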
Target sequence (P14735 whole entry, looked up): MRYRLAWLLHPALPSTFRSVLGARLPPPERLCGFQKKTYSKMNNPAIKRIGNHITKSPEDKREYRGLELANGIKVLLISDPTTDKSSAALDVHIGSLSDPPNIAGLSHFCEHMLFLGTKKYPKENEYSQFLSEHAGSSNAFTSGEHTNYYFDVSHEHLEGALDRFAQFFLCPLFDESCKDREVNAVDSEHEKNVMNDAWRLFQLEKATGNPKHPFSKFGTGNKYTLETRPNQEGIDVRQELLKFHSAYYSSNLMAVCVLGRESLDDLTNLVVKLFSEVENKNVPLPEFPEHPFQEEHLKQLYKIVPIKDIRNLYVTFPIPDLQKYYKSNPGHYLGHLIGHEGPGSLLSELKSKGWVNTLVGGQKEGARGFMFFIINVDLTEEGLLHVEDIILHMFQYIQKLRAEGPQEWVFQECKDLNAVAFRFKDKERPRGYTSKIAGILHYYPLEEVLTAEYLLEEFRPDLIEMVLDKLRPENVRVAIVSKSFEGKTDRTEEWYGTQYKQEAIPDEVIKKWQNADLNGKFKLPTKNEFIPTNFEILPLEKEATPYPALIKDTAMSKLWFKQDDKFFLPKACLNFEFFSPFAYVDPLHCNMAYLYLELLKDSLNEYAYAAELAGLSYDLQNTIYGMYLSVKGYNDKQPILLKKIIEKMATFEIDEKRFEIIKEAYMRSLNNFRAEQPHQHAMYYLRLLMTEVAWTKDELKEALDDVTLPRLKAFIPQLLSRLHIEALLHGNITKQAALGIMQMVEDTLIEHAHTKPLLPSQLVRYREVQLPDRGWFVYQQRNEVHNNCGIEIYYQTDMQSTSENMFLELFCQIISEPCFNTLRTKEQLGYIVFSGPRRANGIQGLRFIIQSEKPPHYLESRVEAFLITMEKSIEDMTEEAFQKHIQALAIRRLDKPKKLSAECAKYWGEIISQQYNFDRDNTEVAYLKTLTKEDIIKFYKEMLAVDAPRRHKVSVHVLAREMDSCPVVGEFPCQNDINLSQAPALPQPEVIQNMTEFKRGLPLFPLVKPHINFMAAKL
HDAC3 inh: human HDAC3 inhibition. recombinant HDAC3, fluorogenic peptide/trypsin coupled, fluorescence. inhibition, % at 8.3 µM. 0.15% of 320,000 active; in the data active = inhibition above about 26%, passing the limit was not always enough
IDE cell activ: IDE (human) activation, cell-based. HEK cells, FAbeta-B cleavage, fluorescence polarization; 0% vehicle, 100% cell-free pure enzyme wells. AID 493087. activation, % at 5.96 µM. 0.073% of 340,000 active;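 active = activation above the mean of all tested compounds plus 3 SD, set per screening campaign, cut at about 17% in these data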
Tb MetRS conf: confirmation of Trypanosoma brucei MetRS inhibitors. shares compounds with TbMetRS inhib. 93% of 1,400 active. T. brucei MetRS enzyme, luminescence (ATP depletion). inhibition, % at 11.9 µM; in the data active = inhibition above about 7%
Jurkat tox: Jurkat T cell cytotoxicity for MetRS hits; inhibition, % at 8.3 µM; AID 624413; 12% of 1,400 active; Jurkat cells viability, ATP luminescence; shares compounds with TbMetRS inhib; in the data active = inhibition above about 15%;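 also: 0% = vehicle and 100% = reference inhibitor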
Tb MetRS inh FP: T. brucei MetRS inhibition, orthogonal assay | shares compounds with TbMetRS inhib | purified T. brucei MetRS, fluorescence polarization | inhibition, % at 11.9 µM | 44% of 1,400 active; in the data active = inhibition above about 17%;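 also: 0% = vehicle wells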
* hit, by the source's call; ? = inconclusive; / = no result given. Hits are enriched below; roughly 1.4% of the tested compounds scored in any of these assays.

SMILES | Yeast superoxide | TbMetRS inhib | Efflux pump inh | IDE cell inh | HDAC3 inh | IDE cell activ | Tb MetRS conf | Jurkat tox | Tb MetRS inh FP
CC(C)Oc1ccc(S(=O)(=O)N2CCOCC2)cc1NC(=O)CSc1nnc(C2CC2)n1C | / | 0 | / | / | / | / | / | / | /
Fc1ccc(Br)cc1C1C=C(c2ccc(Br)s2)Nc2ncnn21 (stereo unspecified) | 123 | -1 | 0 | 16 | -8 | -19 | / | / | /
O=C(OCc1ccc(C(=O)c2ccccc2)cc1)c1cccc(-c2nnc(-c3ccccc3)o2)c1 | 94 | -1 | 1 | -5 | -2 | 3 | / | / | /
O=c1c(Cc2ccc(Cl)cc2Cl)c(O)ccn1Cc1ccc(Cl)cc1 | 100 | 5.9* | 0 | -2 | 3 | 2 | 16* | 6 | 13
O=C(CSc1nc2ncc(Br)cc2[nH]1)c1ccc([N+](=O)[O-])cc1 | 95 | 18* | 0 | 6 | -3 | 0 | 52* | 2 | 24*
O=C(O)C(NS(=O)(=O)c1ccc(F)cc1)c1ccccc1 (stereo unspecified) | 86 | -1 | 0 | -1 | 2 | 9 | / | / | /
Cc1noc(C)c1S(=O)(=O)N(C)C[C@H]1Oc2c(NC(=O)Nc3ccccc3)cccc2C(=O)N([C@H](C)CO)C[C@@H]1C | 98 | 17* | 0 | 3 | -5 | -4 | 57* | 3 | 25*
CCOC(=O)CC(=O)NC(C)(C)CCCCC(C)(C)NC(=O)CC(=O)OCC | 101 | 6.9* | 0 | -1 | -6 | -4 | 3 | -2 | 5
CN(C)CCCNC(=S)N(CCN(C)C)Cc1cc2cc3c(cc2[nH]c1=O)OCCO3 | 125 | 3 | 0 | -3 | 2 | -3 | / | / | /
O=C(CSc1nc2cc3ccccc3cc2[nH]1)Nc1ccc(F)cc1 | 138 | 22* | 0 | -1 | 3 | 4 | 28* | 7 | 23*
Cc1cnc(CNC(=O)c2ccc3nc([C@@H]4O[C@H](CO)[C@H](O)[C@H](O)[C@H]4O)[nH]c3c2)cn1 | / | 0 | / | / | / | / | / | / | /
CCOc1ncccc1C(=O)N1CCN(C(=O)c2ccccc2)CC1 | 109 | -1 | 0 | -1 | 1 | 3 | / | / | /
O=c1c2ccccc2sn1-c1ccc(S(=O)(=O)N2CCCCC2)cc1 | 112 | 0 | 0 | -23 | 4 | -45 | / | / | /
O=c1[nH]c2ccccc2cc1CN(Cc1cccnc1)S(=O)(=O)c1ccc([N+](=O)[O-])cc1 | 93 | 0 | 0 | 6 | -4 | 6 | / | / | /
O=C(NCc1cc(Cl)cc(Cl)c1)c1csc([C@@H]2O[C@H](CO)[C@H](O)[C@H](O)[C@H]2O)n1 | / | 8.7* | / | / | / | / | 31* | -8 | 7
COc1ccc(-c2noc([C@@H]3O[C@H](CO)[C@H](O)[C@H](O)[C@H]3O)n2)cc1OC | / | 7.5* | / | / | / | / | 3 | -7 | 6
COc1c(Cl)cc(Cl)cc1CNc1ccc(S(N)(=O)=O)cc1 | 107 | 16* | 0 | -5 | 4 | 2 | 25* | 17* | 12
Cc1ccc(-c2nnc(NCc3nc4ccccc4[nH]3)c3ccccc23)cc1S(=O)(=O)N(C)C | 98 | 13* | 0 | 4 | 6 | 4 | 24* | 4 | 16
O=C(C[C@H]1C(=O)N(Cc2cccnc2)C[C@@H]1Cc1ccccc1)Nc1ccc(Br)cc1 | / | 41* | / | / | / | / | 67* | 11 | 41*
O=C(C1=C[C@H](c2ccc(C(F)(F)F)cc2)C[C@H](OCc2ccc(CO)cc2)O1)N1CCCCCCC1 | 95 | 0 | 0 | -1 | ? | 4 | / | / | /
O=C(COc1cc(Cl)ccc1Cl)Nc1nnc(C2CC2)s1 | 106 | 0 | 0 | 1 | 2 | 8 | / | / | /
CS(=O)(=O)Oc1ccc2c(c1)O/C(=C\c1cccc([N+](=O)[O-])c1)C2=O | 98 | -1 | 0 | / | 8 | 5 | / | / | /
Cc1nc2nc(SCC(=O)NCCCN3CCCCC3)nn2c(C)c1Cc1ccccc1 | 97 | -1 | 0 | 0 | -1 | -3 | / | / | /
O=C(Cn1cnc2ccccc2c1=O)N1CCN(S(=O)(=O)c2ccc(F)cc2)CC1 | 101 | 0 | 0 | 2 | -3 | 3 | / | / | /
COP(=O)(OC)c1nc(-c2ccc(C)cc2)oc1N1CCCCC1 | 103 | -1 | 0 | 2 | -140 | -2 | / | / | /
SMILES | Yeast superoxide | TbMetRS inhib | Efflux pump inh | IDE cell inh | HDAC3 inh | IDE cell activ | Tb MetRS conf | Jurkat tox | Tb MetRS inh FP
O=C1C(=O)c2cccnc2-c2ncccc21 | / | 15* | / | / | / | / | 9.7* | 97* | 7
COc1ccc(/C=N/n2c(=O)[nH]c3c([nH]c4ccc(Br)cc43)c2=O)cc1CN1CCOCC1 | 93 | 6.2* | 0 | 1 | 3 | 7 | 14* | 11 | 9
CCCNC(=O)C1(C)CCN(Cc2ccc(C(=O)OCC)cc2)C1 (stereo unspecified) | / | 0 | / | / | / | / | / | / | /
Cc1[nH]c2ccccc2c1C(=O)C(=O)N1CCN(c2ccccc2Cl)CC1 | 130 | 9.0* | 0 | -6 | 0 | 8 | 28* | -4 | 15
CC(C)Nc1ccc(Nc2ccnc3cc4ccccc4cc23)cc1 | 127 | 85* | 0 | -1 | / | -4 | 88* | 80* | 90*
Cc1cc(-c2nnc(CCC(=O)N3CCN(Cc4cccnc4)CC3)o2)c(C)o1 | 91 | 0 | 0 | -1 | ? | 6 | / | / | /
COc1ccc2oc(-c3ccc(C)c(NC(=O)c4ccc(N5CCOCC5)c([N+](=O)[O-])c4)c3)nc2c1 | 128 | 0 | 0 | -4 | 1 | 4 | / | / | /
CCCNC(=O)c1cc(C2CCCCN2C(=O)c2cc(OC)c(C)c(OC)c2)on1 (stereo unspecified) | / | 0 | / | / | / | / | / | / | /
COc1ccc(CC(=O)N2CCc3cc(OC)c(OC)cc3C2O)cc1OC (stereo unspecified) | 101 | 0 | 0 | 3 | -6 | 4 | / | / | /
O=C(CCCn1c(=S)[nH]c2cc3c(cc2c1=O)OCO3)N1CCN(c2ccc(Cl)cc2)CC1 | 84 | 8.3* | 0 | 8 | 2 | -18 | 70* | 2 | 35*
CCCCOc1ccc(S(=O)(=O)N2CCN(c3ccc(N4CCN(CC)CC4)nn3)CC2)cc1 | 97 | 0 | 0 | 4 | -3 | 0 | / | / | /
CSC[C@H]1CN(Cc2ccccc2)C(=O)[C@@H]1CC(=O)Nc1ccc(Br)cc1 | / | 17* | / | / | / | / | 30* | 0 | 11
O=C(CN1C2=NCCCN2c2ccccc21)c1ccc(Cl)cc1Cl | 89 | 12* | 0 | 4 | 0 | 3 | 28* | 12 | 13
CC1(C(=O)NCc2cccc(C(F)(F)F)c2)CCN1CCc1ccccc1 (stereo unspecified) | / | 0 | / | / | / | / | / | / | /
NC(=O)NOCc1ccccc1 | 94 | -1 | 0 | -5 | 5 | 6 | / | / | /
Cc1cccc(N=C2NC(=O)/C(=C/c3cccs3)S2)c1 | 127 | -1 | 0 | 4 | 3 | 4 | / | / | /
CCN1C[C@@H]2[C@@H]3C(=O)N(Cc4ccccc4)C(=O)[C@@H]3[C@](Cc3ccccc3)(C1=O)N2C(=O)c1ccc(Cl)cc1 | / | 0 | / | / | / | 3 | / | / | /

Compound activity deposited in PubChem by several laboratories.
